According to ChEMBL document CHEMBL4823251, “Structure-Based Exploration of Selectivity for ATM Inhibitors in Huntington's Disease” (J Med Chem, 2021):
Converted amounts (≈) assume the structure as drawn.

Experiments:
[1] = target: T1, Phosphatidylinositol 3-kinase catalytic subunit type 3 (Homo sapiens, UniProt Q8NEB9); assay: Inhibition of full length recombinant GST-tagged human VPS34 expressed in baculovirus expression system using PI/PS as substrate incubated for 60 mins in presence of ATP at Km concentration by luminescence assay
[2] = Effective efflux ratio of apparent permeability across basolateral to apical over apical to basolateral side in MDCK-MDR1 cells assessed as efflux ratio after 1 hr by LC-MS/MS analysis; type: ADME, cell-based, Canis lupus familiaris; conditions: dog, mdck-mdr1, 1 h
Outline: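 MDCKII MDR1 and wild-type cells seeded at 2 × 10⁵ cells/well in Transwells, cultured 3 days. Test compounds 10 μM in HBSS with 25 mM HEPES pH 7.4, dosed apical or basolateral in duplicate, 1 h at 37 °C. Lucifer yellow monolayer check, wells above 100 nm/s rejected. LC–MS/MS read-out. ER = Papp B>A/A>B. EER = MDR1 ER over wild-type ER.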

[3] = target: DNA-dependent protein kinase catalytic subunit (Homo sapiens, UniProt P78527); assay: Inhibition of DNA-PK isolated from human HeLa nuclear extract using full length His-tagged p53 as substrate measured after 75 mins in presence of ATP by HTRF assay; type: subcellular, Nucleus
Outline: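 Buffer was 50 mM HEPES pH 7.5, 5 mM MgCl₂, 0.01% Brij35, 1 mM DTT and 1 μg/mL sheared calf thymus DNA; reaction ran 75 min at 20 °C. Stopped with d2-anti-6HIS and cryptate anti-phospho-p53 antibodies in KF/EDTA buffer. Read at 665/620 nm after 7 h.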

[4] = Bioavailability in C57Bl/6 mouse at 10 mg/kg, po or 2 mg/kg, iv; conditions: in vivo
[5] = target: T1, Phosphatidylinositol 3-kinase catalytic subunit type 3; assay: Binding affinity to VPS34 (unknown origin)
[6] = Kinetic solubility of the compound in pH 7.4 PBS buffer incubated for 2 hrs using orbital shaker by LC-UV mass spectrometry; type: physicochemical; conditions: read-out: Kinetic_solubility
Outline: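 Shaken on an orbital shaker for 2 h at room temperature, then filtered. Filtrate analysed by LC-UV with MS confirmation, calibrated against 200 μM and 10 μM DMSO dilutions.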

[7] = Apparent permeability across apical to basolateral side in MDCK-MDR1 cells after 1 hr by LC-MS/MS analysis; type: ADME, cell-based, Canis lupus familiaris; conditions: dog
Outline: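 MDCKII-MDR1 and wild-type cells seeded at 2 × 10⁵ cells/well on Transwells and cultured 3 days. Test compound at 10 μM in HBSS with 25 mM HEPES, pH 7.4, added apical or basolateral in duplicate. Lucifer yellow used as integrity check; wells above 100 nm/s rejected. Sampled after 1 h at 37 °C and quantified by LC–MS/MS. Papp taken from the apical-to-basal direction.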

[8] = Intrinsic clearance in C57Bl/6 mouse pooled liver microsomes at 1 uM measured up to 40 mins in presence of NADPH by LC-MS/MS analysis; type: ADME, Microsome; conditions: read-out: CLH
Outline: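 Reaction started with 1 mM NADPH. Sampled at 0, 5, 10, 20 and 40 min, quenched in acetonitrile with internal standard, and analysed by LC–MS/MS.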

[9] = Volume of distribution at steady state in C57Bl/6 mouse at 2 mg/kg, iv administered as single dose; type: ADME, organism-based; conditions: in vivo, read-out: Vdss
Outline: (§1)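 Male C57BL/6 mice given a slow tail-vein bolus of a 0.4 mg/mL solution in 10:40:50 DMSO/PEG/H₂O, at 2 mg/kg (5 mL/kg) or 0.8 mg/kg (2 mL/kg). Plasma and brain sampled over 8 h, n = 3 per time point, and measured by LC–MS/MS. Noncompartmental analysis on mean concentrations with linear-trapezoidal AUC. Kp is the brain/plasma AUC ratio of total concentrations; Kpuu uses free concentrations, corrected by equilibrium-dialysis plasma and brain binding.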

[10] = Half life in C57Bl/6 mouse at 2 mg/kg, iv administered as single dose; type: ADME, organism-based; conditions: in vivo; outline: as §1
[11] = Unbound brain-to-plasma concentration ratio in C57Bl/6 mouse at 2 mg/kg, iv administered as single dose; type: ADME, organism-based; conditions: brain and plasma, read-out: K(p,uu,brain); outline: as §1
Homo sapiens [12] = species: Homo sapiens; assay: Selectivity ratio of Ki for full length recombinant GST-tagged VPS34 expressed in baculovirus expression system using PI/PS as substrate incubated for 60 mins in presence of ATP at Km concentration by luminescence assay to Ki for full length recombinant FLAG-tagged human ATM assessed as decrease in p53 S15 phosphorylation using full length myc-tagged p53 as substrate incubated for 30 mins in presence of ATP by ELISA
Outline: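 ADP-Glo luminescence read-out. ATM reaction: 0.75 nM enzyme, 25 nM myc-p53, 10 μM ATP, 30 min at 20 °C, p53 S15 phosphorylation by ELISA. Ki values are means of at least two experiments.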

[13] = Brain to plasma permeability coefficient, Kp in C57Bl/6 mouse at 2 mg/kg, iv administered as single dose; type: ADME, organism-based; conditions: brain and plasma; outline: as §1
Homo sapiens [14] = species: Homo sapiens; assay: Selectivity ratio of Ki for DNA-PK isolated from human HeLa nuclear extract using full length His-tagged p53 as substrate measured after 75 mins in presence of ATP by HTRF assay to Ki for full length recombinant FLAG-tagged human ATM assessed as decrease in p53 S15 phosphorylation using full length myc-tagged p53 as substrate incubated for 30 mins in presence of ATP by ELISA
Outline: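 HTRF detection of p53 S15 phosphorylation. ATM reaction: 0.75 nM enzyme, 25 nM myc-p53, 10 μM ATP, 30 min at 20 °C, anti-myc capture ELISA. Ki values are means of at least two experiments.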

[15] = target: T2, Serine-protein kinase ATM (Homo sapiens, UniProt Q13315); assay: Inhibition of full length recombinant FLAG-tagged human ATM assessed as decrease in p53 S15 phosphorylation using full length myc-tagged p53 as substrate incubated for 30 mins in presence of ATP by ELISA
Outline: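 Buffer was 25 mM HEPES pH 7.5 with MgCl₂, MnCl₂, Brij-35, glycerol, BSA and DTT (0.1% DMSO); reaction ran 30 min at 20 °C and was stopped with 70 mM EDTA. Product captured on anti-myc-coated plates and detected with anti-p53 pS15, HRP secondary and TMB, absorbance at 450 nm.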

[16] = target: Serine/threonine-protein kinase ATR (Homo sapiens, UniProt Q13535); assay: Inhibition of ATR in human HT-29 cells assessed as reduction in CHK1 phosphorylation incubated for 4 hrs; type: cell-based
Outline: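 HT29 cells seeded at 25k/well overnight, then treated with compound titrations (0.3% DMSO) plus 10 μM gemcitabine for 4 h. Cells fixed in paraformaldehyde, permeabilized with Triton-X, and stained for phospho-Chk1 and total Chk1 using LI-COR IRDye detection. Ratio normalized to DMSO and 30 μM AZ-20 controls. IC50 is the mean of at least two experiments.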

[17] = Clearance in C57Bl/6 mouse at 2 mg/kg, iv administered as single dose; type: ADME, organism-based; conditions: in vivo; outline: as §1
[18] = target: T2, Serine-protein kinase ATM; assay: Inhibition of ATM in human U2OS cells assessed as reduction in etoposide-stimulated KAP1 phosphorylation incubated for 60 mins by immunoreactivity assay; type: cell-based
Outline: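 U2OS cells plated overnight at 6k cells/well (37 °C, 5% CO₂), then treated with compound titrations (0.3% DMSO) plus 100 μM etoposide for 60 min. Cells fixed in cold methanol and stained for phospho-KAP1 and total KAP1 using IRDye secondaries on a LI-COR Odyssey. IC50 is the mean of at least two experiments.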

[19] = Brain to plasma permeability coefficient, Kp in C57Bl/6 mouse at 0.8 mg/kg, iv administered as single dose; type: ADME, organism-based; conditions: brain and plasma; outline: as §1
[20] = Bioavailability in C57Bl/6 mouse at 10 mg/kg, po or 0.8 mg/kg, iv; type: ADME, organism-based; conditions: in vivo
Outline: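 An IV reference dose of 0.8 mg/kg was given. Plasma measured by LC–MS/MS, n = 3 per time point. %F calculated as dose-normalized PO AUCinf divided by dose-normalized IV AUCinf.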

[21] = Unbound brain-to-plasma concentration ratio in C57Bl/6 mouse at 0.8 mg/kg, iv administered as single dose; type: ADME, organism-based; conditions: brain and plasma, read-out: K(p,uu,brain); outline: as §1
[22] = Half life in C57Bl/6 mouse at 0.8 mg/kg, iv administered as single dose; type: ADME, organism-based; conditions: in vivo; outline: as §1
[23] = Clearance in C57Bl/6 mouse at 0.8 mg/kg, iv administered as single dose; type: ADME, organism-based; conditions: in vivo; outline: as §1
[24] = Volume of distribution at steady state in C57Bl/6 mouse at 0.8 mg/kg, iv administered as single dose; type: ADME, organism-based; conditions: in vivo, read-out: Vdss; outline: as §1
[25] = target: Serine/threonine-protein kinase mTOR (Homo sapiens, UniProt P42345); assay: Binding affinity to mTOR (unknown origin)

T1 sequence (Q8NEB9 whole entry): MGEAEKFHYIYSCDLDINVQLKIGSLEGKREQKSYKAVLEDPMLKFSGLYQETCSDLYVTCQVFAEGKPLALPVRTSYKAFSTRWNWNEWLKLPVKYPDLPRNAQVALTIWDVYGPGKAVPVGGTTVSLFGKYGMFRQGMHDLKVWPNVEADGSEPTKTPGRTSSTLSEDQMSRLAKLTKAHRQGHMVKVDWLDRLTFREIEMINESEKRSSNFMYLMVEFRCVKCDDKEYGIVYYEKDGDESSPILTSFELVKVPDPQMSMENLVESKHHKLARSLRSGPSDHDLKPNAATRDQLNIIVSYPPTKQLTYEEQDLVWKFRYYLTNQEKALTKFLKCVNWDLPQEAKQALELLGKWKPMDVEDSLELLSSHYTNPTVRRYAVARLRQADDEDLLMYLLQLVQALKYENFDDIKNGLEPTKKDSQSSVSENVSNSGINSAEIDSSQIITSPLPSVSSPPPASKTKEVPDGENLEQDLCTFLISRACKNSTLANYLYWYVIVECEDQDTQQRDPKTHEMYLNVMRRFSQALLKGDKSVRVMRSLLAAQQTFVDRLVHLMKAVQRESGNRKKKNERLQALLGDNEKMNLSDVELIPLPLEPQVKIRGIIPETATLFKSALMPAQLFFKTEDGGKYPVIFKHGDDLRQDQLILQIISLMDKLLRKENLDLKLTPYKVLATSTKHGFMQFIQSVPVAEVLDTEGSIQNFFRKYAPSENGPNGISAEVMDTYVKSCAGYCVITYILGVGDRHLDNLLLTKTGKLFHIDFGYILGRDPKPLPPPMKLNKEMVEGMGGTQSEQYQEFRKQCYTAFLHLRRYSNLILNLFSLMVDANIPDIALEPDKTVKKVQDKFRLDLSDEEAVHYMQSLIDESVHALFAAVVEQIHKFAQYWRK
T2 sequence (Q13315 whole entry): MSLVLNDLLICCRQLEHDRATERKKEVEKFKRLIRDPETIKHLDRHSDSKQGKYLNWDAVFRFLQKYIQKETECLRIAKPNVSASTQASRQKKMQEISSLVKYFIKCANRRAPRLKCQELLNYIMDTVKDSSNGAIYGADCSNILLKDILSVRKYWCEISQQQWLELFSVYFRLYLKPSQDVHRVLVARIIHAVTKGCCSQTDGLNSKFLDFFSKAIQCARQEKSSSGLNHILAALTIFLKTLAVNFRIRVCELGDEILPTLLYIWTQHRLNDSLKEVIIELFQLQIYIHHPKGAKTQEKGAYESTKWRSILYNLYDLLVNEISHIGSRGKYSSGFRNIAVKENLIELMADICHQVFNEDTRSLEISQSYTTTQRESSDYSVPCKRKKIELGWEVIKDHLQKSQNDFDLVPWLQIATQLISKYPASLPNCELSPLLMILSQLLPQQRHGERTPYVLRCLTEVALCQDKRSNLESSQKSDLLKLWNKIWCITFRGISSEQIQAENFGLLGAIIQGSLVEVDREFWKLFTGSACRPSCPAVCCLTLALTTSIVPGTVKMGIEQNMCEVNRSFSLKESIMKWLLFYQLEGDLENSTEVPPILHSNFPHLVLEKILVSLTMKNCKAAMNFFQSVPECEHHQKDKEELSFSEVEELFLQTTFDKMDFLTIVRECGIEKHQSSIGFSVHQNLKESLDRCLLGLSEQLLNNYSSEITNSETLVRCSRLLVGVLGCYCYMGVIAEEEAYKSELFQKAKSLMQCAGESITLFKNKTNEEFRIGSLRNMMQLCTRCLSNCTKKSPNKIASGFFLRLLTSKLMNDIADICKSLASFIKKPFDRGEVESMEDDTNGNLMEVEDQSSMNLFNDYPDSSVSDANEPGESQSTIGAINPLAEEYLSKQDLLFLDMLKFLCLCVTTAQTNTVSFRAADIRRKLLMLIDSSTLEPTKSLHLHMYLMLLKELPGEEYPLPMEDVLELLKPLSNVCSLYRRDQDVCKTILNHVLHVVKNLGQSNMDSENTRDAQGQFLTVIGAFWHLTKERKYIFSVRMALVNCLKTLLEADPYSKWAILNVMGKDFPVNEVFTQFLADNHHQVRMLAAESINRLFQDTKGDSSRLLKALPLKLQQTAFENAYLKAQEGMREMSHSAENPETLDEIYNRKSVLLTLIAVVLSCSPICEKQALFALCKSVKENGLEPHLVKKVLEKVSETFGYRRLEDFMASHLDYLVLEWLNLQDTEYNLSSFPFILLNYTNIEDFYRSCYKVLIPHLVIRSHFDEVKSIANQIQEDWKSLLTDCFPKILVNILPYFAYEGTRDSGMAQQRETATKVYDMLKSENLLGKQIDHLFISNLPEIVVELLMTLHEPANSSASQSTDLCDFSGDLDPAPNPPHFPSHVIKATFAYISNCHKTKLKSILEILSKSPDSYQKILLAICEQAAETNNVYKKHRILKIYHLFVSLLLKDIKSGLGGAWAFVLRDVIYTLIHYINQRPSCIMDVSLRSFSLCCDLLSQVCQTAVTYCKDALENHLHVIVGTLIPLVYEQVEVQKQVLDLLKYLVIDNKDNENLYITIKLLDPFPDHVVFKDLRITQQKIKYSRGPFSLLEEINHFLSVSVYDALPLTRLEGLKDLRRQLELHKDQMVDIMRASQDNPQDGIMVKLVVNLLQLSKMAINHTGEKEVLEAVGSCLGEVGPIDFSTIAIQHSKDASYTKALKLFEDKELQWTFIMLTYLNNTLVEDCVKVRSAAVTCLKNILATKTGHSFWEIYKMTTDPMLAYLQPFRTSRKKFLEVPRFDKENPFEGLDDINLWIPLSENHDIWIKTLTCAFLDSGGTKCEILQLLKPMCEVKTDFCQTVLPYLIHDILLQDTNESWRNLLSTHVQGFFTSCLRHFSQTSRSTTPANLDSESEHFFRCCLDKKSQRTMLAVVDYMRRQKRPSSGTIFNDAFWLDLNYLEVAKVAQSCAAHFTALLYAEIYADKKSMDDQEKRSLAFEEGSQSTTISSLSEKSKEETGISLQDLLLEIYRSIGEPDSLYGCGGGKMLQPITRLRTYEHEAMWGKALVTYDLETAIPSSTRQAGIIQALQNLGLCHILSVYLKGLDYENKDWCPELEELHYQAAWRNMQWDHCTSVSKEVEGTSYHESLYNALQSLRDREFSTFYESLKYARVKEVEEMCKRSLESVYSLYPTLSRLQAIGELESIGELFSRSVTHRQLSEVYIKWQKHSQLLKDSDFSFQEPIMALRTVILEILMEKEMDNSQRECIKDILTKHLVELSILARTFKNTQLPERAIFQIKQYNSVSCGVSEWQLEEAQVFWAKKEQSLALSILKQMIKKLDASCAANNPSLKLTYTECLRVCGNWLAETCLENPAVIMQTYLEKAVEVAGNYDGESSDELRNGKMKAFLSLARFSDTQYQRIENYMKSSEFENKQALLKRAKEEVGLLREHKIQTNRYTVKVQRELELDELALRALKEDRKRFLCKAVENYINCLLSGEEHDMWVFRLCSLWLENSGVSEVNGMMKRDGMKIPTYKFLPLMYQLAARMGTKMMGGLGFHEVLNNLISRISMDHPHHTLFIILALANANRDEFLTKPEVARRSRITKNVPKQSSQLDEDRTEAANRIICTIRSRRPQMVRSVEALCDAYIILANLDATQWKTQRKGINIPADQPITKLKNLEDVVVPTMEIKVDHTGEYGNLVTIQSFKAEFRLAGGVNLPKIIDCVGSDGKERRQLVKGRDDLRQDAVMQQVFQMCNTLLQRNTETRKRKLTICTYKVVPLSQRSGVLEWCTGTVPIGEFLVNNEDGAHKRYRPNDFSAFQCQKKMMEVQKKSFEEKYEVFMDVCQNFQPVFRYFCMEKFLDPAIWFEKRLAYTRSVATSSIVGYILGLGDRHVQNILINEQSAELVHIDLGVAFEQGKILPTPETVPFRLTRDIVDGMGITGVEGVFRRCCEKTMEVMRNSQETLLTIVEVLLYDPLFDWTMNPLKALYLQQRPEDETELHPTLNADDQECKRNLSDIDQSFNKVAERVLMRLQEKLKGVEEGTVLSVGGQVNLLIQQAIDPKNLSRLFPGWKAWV

Ki [1] [nM] | Ki [3] [nM] | solubility kinetic at 2 h [6] [µg/mL] | Ratio Ki (Homo sapiens [12]) | Ratio Ki (Homo sapiens [14]) | Ki [15] [nM] | IC50 [16] [nM] | IC50 [18] [nM] | SMILES | Ratio [2] | Papp A→B at 1 h [7] [×10⁻⁶ cm/s] | CLint scaled at 1 µM [8] [mL/min/kg] | Vd [9] [L/kg] | half-life [10] [h] | Kp uu [11] | Kp [13] | clearance [17] [mL/min/kg] | also measured
50 | 180 | > 58 | 50 | 180 | 1 | > 30000 | 230 | O=c1cc(N2CCOCC2)cc(N2CCCCC[C@@H]2Cc2ccccc2)[nH]1 | 4.3 | 55.6 | 69 | 3.4 | 1.6 | 0.18 | 0.41 | 35 | bioavailability [4]: 68%; Kd [5]: 11000 nM
6 | 110 | 33 (≈ 93.1 µM) | 15 | 275 | 0.4 | 5500 | 90 | C[C@@H]1CCN(c2nc(N3CCOCC3)cc(=O)[nH]2)[C@H]1Cc1ccccc1 | – | – | – | – | – | – | – | – | Kp [19]: 1; bioavailability [20]: 78%; Kp uu [21]: 0.47; half-life [22]: 0.75 h; clearance [23]: 115 mL/min/kg; Vd [24]: 11 L/kg

SMILES | Ki [1] [nM] | Ki [3] [nM] | solubility kinetic at 2 h [6] [µg/mL] | Ratio Ki (Homo sapiens [12]) | Ratio Ki (Homo sapiens [14]) | Ki [15] [nM] | IC50 [16] [nM] | IC50 [18] [nM] | Ratio [2] | Papp A→B at 1 h [7] [×10⁻⁶ cm/s] | CLint scaled at 1 µM [8] [mL/min/kg] | Vd [9] [L/kg] | half-life [10] [h] | Kp uu [11] | Kp [13] | clearance [17] [mL/min/kg] | also measured
O=c1cc(N2CCOCC2)cc(N2C[C@H]3C[C@H]3[C@@H]2Cc2ccccc2)[nH]1 | 98 | 160 | 59 (≈ 168 µM) | 49 | 80 | 2 | > 30000 | – | 6.7 | 65.7 | < 75 | 4.7 | 2.4 | 0.12 | 0.23 | 33.3 | Kd [25]: 4600 nM
